In ChEMBL document CHEMBL4411301, “Design, Biological Evaluation, and Molecular Modeling of Tetrahydroisoquinoline Derivatives: Discovery of A Potent P-Glycoprotein Ligand Overcoming Multidrug Resistance in Cancer Stem Cells” (J Med Chem, 2019):
The source made the active and inactive calls.

Experiments:
[1] = molecular target: T1, ATP-dependent translocase ABCB1 (Homo sapiens, UniProt P08183); assay: Inhibition of MDR1 in human primary glioblastoma stem cells assessed as increase in doxorubicin-induced reduction in cell viability at 1 uM after 24 hrs by LDH release assay
[2] = molecular target: T1, ATP-dependent translocase ABCB1; assay: Inhibition of MDR1 in human primary mesothelioma stem cells assessed as increase in doxorubicin-induced reduction in cell viability at 1 uM after 72 hrs by ATPlite luminescence assay
Procedure, shortened: (§1)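 Primary glioblastoma or mesothelioma differentiated and stem cells incubated 72 h with medium, 5 µM doxorubicin, 10 nM compound or 1 µM elacridar, alone or combined (DMSO 1% v/v). Viability by ATPlite luminescence as % of untreated RLU. Quadruplicates, n=3, mean ± SEM, one-way ANOVA.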

Homo sapiens [3] = species on record: Homo sapiens; assay: Potentiation of doxorubicin-induced cytotoxicity in human differentiated primary glioblastoma cells assessed as increase in doxorubicin-induced reduction in cell viability at 1 uM after 72 hrs by ATPlite luminescence assay; assay type: functional, cell-based; procedure, shortened: as §1
Homo sapiens [4] = species on record: Homo sapiens; assay: Induction of intracellular doxorubicin accumulation in human differentiated primary mesothelioma stem cells at 10 to 10000 nM after 3 hrs by spectrofluorimetric analysis; assay type: functional, cell-based
Procedure, shortened: (§2)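 Differentiated or stem cells from primary glioblastoma or mesothelioma of 3 patients (stem cells used within passage 6). Incubated 3 h with 5 µM doxorubicin, alone or with compound (DMSO 1% v/v). Washed, lysed in ethanol/0.3 N HCl, doxorubicin fluorescence read at ex 475/em 553 nm and expressed as nmol/mg cell protein via calibration curve. Duplicates, n=3, mean ± SEM.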

[5] = molecular target: T1, ATP-dependent translocase ABCB1; assay: Inhibition of MDR1 in human primary glioblastoma stem cells assessed as increase in intracellular doxorubicin accumulation at 10 to 10000 nM after 3 hrs by spectrofluorimetric analysis; assay type: cell-based; procedure, shortened: as §2
Homo sapiens [6] = species on record: Homo sapiens; assay: Potentiation of doxorubicin-induced cytotoxicity in human differentiated primary mesothelioma stem cells assessed as increase in doxorubicin-induced reduction in cell viability at 1 uM after 24 hrs by LDH release assay; assay type: functional, cell-based
[7] = molecular target: T1, ATP-dependent translocase ABCB1; assay: Inhibition of MDR1 in human primary glioblastoma stem cells assessed as increase in doxorubicin-induced reduction in cell viability at 1 uM after 72 hrs by ATPlite luminescence assay; procedure, shortened: as §1
[8] = molecular target: T1, ATP-dependent translocase ABCB1; assay: Inhibition of MDR1 in human primary mesothelioma stem cells assessed as increase in doxorubicin-induced reduction in cell viability at 1 uM after 24 hrs by LDH release assay
[9] = molecular target: T1, ATP-dependent translocase ABCB1; assay: Inhibition of MDR1 in human primary mesothelioma stem cells assessed as increase in intracellular doxorubicin accumulation at 10 to 10000 nM after 3 hrs by spectrofluorimetric analysis; assay type: cell-based; procedure, shortened: as §2
Homo sapiens [10] = species on record: Homo sapiens; assay: Potentiation of doxorubicin-induced cytotoxicity in human differentiated primary mesothelioma stem cells assessed as increase in doxorubicin-induced reduction in cell viability at 1 uM after 72 hrs by ATPlite luminescence assay; assay type: functional, cell-based; procedure, shortened: as §1
Homo sapiens [11] = species on record: Homo sapiens; assay: Potentiation of doxorubicin-induced cytotoxicity in human differentiated primary glioblastoma cells assessed as increase in doxorubicin-induced reduction in cell viability at 1 uM after 24 hrs by LDH release assay; assay type: functional, cell-based
Homo sapiens [12] = species on record: Homo sapiens; assay: Induction of intracellular doxorubicin accumulation in human differentiated primary glioblastoma cells at 10 to 10000 nM after 3 hrs by spectrofluorimetric analysis; assay type: functional, cell-based; procedure, shortened: as §2

T1 sequence (P08183 whole entry): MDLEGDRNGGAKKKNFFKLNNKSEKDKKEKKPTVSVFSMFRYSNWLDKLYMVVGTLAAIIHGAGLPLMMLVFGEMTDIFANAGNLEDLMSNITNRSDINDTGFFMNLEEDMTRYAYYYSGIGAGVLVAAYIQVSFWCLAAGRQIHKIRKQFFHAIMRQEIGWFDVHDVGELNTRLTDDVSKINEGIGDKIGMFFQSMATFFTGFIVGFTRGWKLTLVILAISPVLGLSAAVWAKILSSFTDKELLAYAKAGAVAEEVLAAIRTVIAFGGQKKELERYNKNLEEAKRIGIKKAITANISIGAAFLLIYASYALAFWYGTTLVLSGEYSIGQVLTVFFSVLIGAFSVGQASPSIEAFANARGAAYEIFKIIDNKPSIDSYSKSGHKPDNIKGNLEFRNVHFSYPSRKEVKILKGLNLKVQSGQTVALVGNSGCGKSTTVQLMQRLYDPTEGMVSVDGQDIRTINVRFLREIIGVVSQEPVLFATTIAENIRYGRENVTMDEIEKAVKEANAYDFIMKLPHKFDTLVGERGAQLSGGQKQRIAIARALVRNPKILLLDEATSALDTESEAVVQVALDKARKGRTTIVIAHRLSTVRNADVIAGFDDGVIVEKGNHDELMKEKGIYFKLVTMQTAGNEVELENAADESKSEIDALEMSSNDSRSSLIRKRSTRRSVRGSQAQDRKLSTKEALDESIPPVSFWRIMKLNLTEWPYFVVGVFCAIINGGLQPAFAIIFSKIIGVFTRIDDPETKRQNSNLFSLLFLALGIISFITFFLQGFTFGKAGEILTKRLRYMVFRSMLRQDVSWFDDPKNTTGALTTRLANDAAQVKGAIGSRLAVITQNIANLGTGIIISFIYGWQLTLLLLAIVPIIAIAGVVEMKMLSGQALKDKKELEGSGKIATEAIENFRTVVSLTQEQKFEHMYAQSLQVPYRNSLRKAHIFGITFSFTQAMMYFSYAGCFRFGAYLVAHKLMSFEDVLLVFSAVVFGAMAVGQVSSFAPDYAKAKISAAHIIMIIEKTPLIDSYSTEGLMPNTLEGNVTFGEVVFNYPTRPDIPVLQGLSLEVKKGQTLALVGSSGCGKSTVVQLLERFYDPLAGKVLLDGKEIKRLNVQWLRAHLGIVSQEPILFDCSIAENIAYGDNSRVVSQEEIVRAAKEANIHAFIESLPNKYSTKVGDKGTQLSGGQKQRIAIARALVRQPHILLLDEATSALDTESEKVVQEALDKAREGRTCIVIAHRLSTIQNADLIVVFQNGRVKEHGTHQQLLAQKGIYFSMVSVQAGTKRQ

COc1cc2c(cc1OC)CN(CCc1ccc(NC(=O)c3cccc4c(=O)c5cccc(OC)c5[nH]c34)cc1)CC2 [ELACRIDAR]
Active: inhibition (INH) [1] | inhibition (INH) [2] | inhibition (INH) [5] | inhibition (INH) [7] | inhibition (INH) [8] | inhibition (INH) [9]
inactive: Activity (Homo sapiens [3]) | Activity (Homo sapiens [4]) | Activity (Homo sapiens [6]) | Activity (Homo sapiens [10]) | Activity (Homo sapiens [11]) | Activity (Homo sapiens [12])
